Screens: PubChem BioAssay, Johns Hopkins Ion Channel Center
An excerpt weighted towards active compounds, which were near 2.3% of everything screened.
TRPC4 PAM = allosteric potentiators of mouse TRPC4 channel. B-score at 10 µM. hit rate 0.42% among 310,000. AID 2227. Q9QUQ5. HEK293 TRPC4beta/mu-opioid, DAMGO EC20, Fluo-4 Ca2+ flux; stronger effect = higher value;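 active = B-score of calcium response area above 5 SD of library B-scores, with initial fluorescence ratio within 5 SD of library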;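 note: B-score of integrated fluorescence ratio over time as area under calcium response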
TRPC4 block = blocks the mouse TRPC4 cation channel. Q9QUQ5. HEK293 TRPC4beta/mu-opioid, DAMGO-evoked Fluo4 calcium flux; stronger effect = lower value. B-score at 10 µM. hit rate 0.39% among 300,000. AID 2247;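 active = B-score over 3 SD under the library average, no early fluorescence shift, positive overall ratio signal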
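Material: HEK293 cells with stable TRPC4beta plus mu-opioid receptor expression / Probe or stimulus: DAMGO in two steps, submaximal then maximal / Compound: single concentration per test compound / Technique: kinetic Fluo4 fluorescence imaging of calcium influx / Read-out: per-well B score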
TRPC4 agonist = opens the mouse TRPC4 cation channel | Q9QUQ5 | HEK293 TRPC4beta/mu-opioid, Fluo4 calcium fluorescence; stronger effect = higher value | B-score at 10 µM | hit rate 0.49% among 310,000 | AID 2237;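 active = B-score above 5 SD of library B-scores, and initial fluorescence ratio not above library mean plus 5 SD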;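 note: positive B-score marks a calcium rise read as TRPC4 activation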
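System: HEK293 cells stably co-expressing mouse TRPC4beta and mu-opioid receptor; Schedule: Fluo4 dye loading 45 min at room temperature, 110 s recording; Detection: Fluo4 fluorescence, kinetic; Evaluation: B-scored integrated calcium fluorescence ratio; Controls: buffer (low) and maximal DAMGO (high).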
TRPC6 inh = mouse TRPC6 channel inhibition | Q61143 | HEK293-TRPC6, membrane potential dye, ACh-evoked depolarization; stronger effect = lower value | B-score at 10 µM | hit rate 1.1% among 310,000 | AID 2553;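 active = B-score under library mean minus 3 SD, initial fluorescence not abnormally high, positive integrated signal ratio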;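 note: B-score derived from integrated fluorescence ratio over the kinetic read; more negative B-score means stronger inhibition of depolarization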
TRPC6 act = mouse TRPC6 channel activation; HEK293-TRPC6 membrane potential dye fluorescence; stronger effect = higher value; B-score at 10 µM; hit rate 0.13% among 310,000; AID 2550;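 active = B-score of the integrated fluorescence ratio above library mean plus 3 SD, and starting fluorescence ratio within library mean plus 5 SD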;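 note: higher score means more depolarization so channel activation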
The depositor's hits bear a star; i = inactive.

SMILES | TRPC4 PAM | TRPC4 block | TRPC4 agonist | TRPC6 inh | TRPC6 act
CN(C)CC/C=C1\c2ccccc2COc2ccccc21 | i | i | i | i | i
Cc1csc(CNC(=O)c2ccc(OC3CCN(CCc4ccccc4)CC3)cc2)n1 | i | i | i | i | i
Cc1nc(-c2ccc([N+](=O)[O-])cc2)nc2[nH]ccc(=O)c12 | i | i | i | i | i
CCC1=C2CC[C@H]3C(=O)N(CC(=O)OC)C(=O)[C@H]3[C@H]2[C@@]2(C)C(=NCC(=O)OC)OC(=O)N2C1=O | i | i | i | i | i
CC(C)(C)c1ccc(OCC(=O)NNC(=O)CCc2ccccc2)cc1 | i | i | i | i | i
Cn1c(N2CCC(C(N)=O)CC2)nc2c1c(=O)n(Cc1ccc(Br)cc1)c(=O)n2C | 15* | i | i | i | i
CC(C)Oc1ccccc1C1(c2ccccc2)NC(=O)NC1=O (centres undefined) | i | i | i | i | i
Cc1nn(-c2ccccc2)c2nc(-c3ccccc3)cc(C(=O)N3CCOCC3)c12 | 14* | i | i | i | i
Cn1cnnc1SCC(=O)NC1CCCN(Cc2ccc(Cl)cc2)C1 (centres undefined) | i | i | 46* | i | i
OC(CNC1CCCc2ccccc21)COc1ccc2ccccc2c1 (centres undefined) | i | i | 101* | i | i
CCOC(=O)c1ccc(NC(=O)COc2ccccc2CNC2CCCC2)cc1 | i | i | i | i | i
O=C(Cc1cccs1)NNC(=S)NC(=O)c1ccccc1 | i | i | 52* | i | i
C/C(=N\NC(=O)COc1ccc(C)cc1C(C)C)c1ccc(-n2ccnc2)cc1 | 28* | i | i | i | i
CCn1c(=O)cc(OCC(=O)NCCCN2CC(C)CC(C)C2)c2ccccc21 (centres undefined) | i | i | 90* | i | i
COc1ccc(NC(=O)c2ccc(Cl)c(NC(=O)c3ccncc3)c2)cc1 | i | i | i | i | i
Cc1ccc(NS(=O)(=O)c2ccc(C(=O)NCc3ccccn3)cc2)cc1 | i | i | 44* | i | i
CCc1ccc(NC(=O)c2cnccn2)cc1 | i | i | i | i | i
Cc1cc2c(cc1C)C(c1ccsc1)CC(=O)N2 (centres undefined) | i | i | i | i | i
COc1cccc(-c2nc(SCC(=O)Nc3nc(-c4ccccc4)c(C)s3)[nH]c(=O)c2C#N)c1 | i | i | i | i | i
COc1cccc(-c2nn(C)c3sc(C(=O)NCc4ccco4)cc23)c1 | i | i | i | i | i
Cc1cc(C)c(NC(=O)CCN2C(=O)c3ccccc3S2(=O)=O)c(C)c1 | i | i | i | i | i
COc1ccc(C(CNC(=O)c2cccc(NS(=O)(=O)c3ccc(C)c(F)c3)c2)N(C)C)cc1 (centres undefined) | i | i | 81* | i | i
CCOC(=O)C(CCCCCOc1ccc([N+](=O)[O-])cc1)C(=O)OCC | 23* | i | i | i | i
N/C(Cc1cccc2ccccc12)=N\OC(=O)Cc1cccs1 | i | i | i | i | i
CC1CCc2c(sc3ncnc(SCC(=O)Nc4ccc(C(=O)O)cc4)c23)C1 (centres undefined) | i | -6* | i | i | i
SMILES | TRPC4 PAM | TRPC4 block | TRPC4 agonist | TRPC6 inh | TRPC6 act
COC(=O)c1ccc(Nc2cc(C)nc3ccccc23)cc1 | i | -6* | i | i | i
CCOc1ccc2c(c1)sc(N)[n+]2Cc1cc(C)cc2cccnc12 | i | -7* | i | i | i
CCN(CC)CCSc1nc2ccc(OC)cc2[nH]1 | i | i | 124* | i | i
COc1cc(OC)c(OC)cc1CN1CCN(Cc2ccc(SC)cc2)CC1 | i | i | 43* | i | i
CCN1CCN(S(=O)(=O)c2ccc(Cl)c(C(=O)Nc3nnc(C)s3)c2)CC1 | i | i | 50* | i | i
CC(C)Cc1cc(CN2CCCC(CO)(Cc3cccc(Cl)c3)C2)[nH]n1 (centres undefined) | i | -10* | i | i | i
CCN(CC)CCOC(=O)c1cccc(Br)c1 | 27* | i | i | i | i
CN(C)S(=O)(=O)c1cccc(NC(=S)NCCc2ccccn2)c1 | i | i | i | i | i
CC(=O)Nc1ccc(/C=N/Nc2nc3ccccc3[nH]2)cc1 | i | i | i | i | i
CCn1nc(C)c(CNC(=O)C2CCC(=O)N(CCc3ccc(Cl)cc3)C2)c1C (centres undefined) | i | i | i | i | i
Cn1cc(-c2nc3ccccc3[nH]2)c2ccccc21 | i | -6* | i | i | i
COc1cccc(N2C(=O)CC(N3CCN(CCN=CC4=C(O)CC(C)(C)CC4=O)CC3)C2=O)c1 (centres undefined) | 16* | i | i | i | i
Cc1cccn2c(=O)c(/C=N/O)c(N3CCCC3)nc12 | i | -8* | i | i | i
COc1ccc(/C=N/NC(=O)CNC(=O)c2ccncc2)cc1OC | i | i | i | i | i
O=C(CC12CC3CC(CC(C3)C1)C2)NC(Cc1ccccc1)C(=O)O (centres undefined) | i | i | i | i | i
CC(/C=C1\SC(=S)N(C(C(=O)O)C(C)C)C1=O)=C\c1ccccc1 (centres undefined) | i | -6* | i | i | i
CC(C)c1cc(C(=O)N2CCCC(C(=O)c3ccc4ccccc4c3)C2)on1 (centres undefined) | i | i | i | i | i
Cc1ccccc1C(=O)Nc1cc(S(=O)(=O)N2CCCCC2)ccc1N1CCN(C)CC1 | 11* | i | i | i | i
COc1ccc(/C=N/NC(=O)C2COc3ccccc3O2)cc1OC (centres undefined) | i | i | 150* | i | i
OCCNCc1cc(Br)ccc1OCc1ccccc1 | i | i | i | i | i
CCCCn1c(N)c(N(CC(C)C)C(=O)c2c(CC)noc2C)c(=O)[nH]c1=O | i | i | i | i | i
Cc1ccc(C)c(N(CC(=O)NC2CCCC2)C(=O)c2csnn2)c1 | i | -10* | 70* | i | i
COC(=O)c1cccc(Nc2c3c(nc4ccccc24)CCC3)c1 | i | -7* | i | i | i
CCCCN(CC)CCNC(=O)c1cc2cc3ccc(Cl)cc3nc2o1 | 13* | i | 103* | i | i
